# The list is not random: actives were taken first. Their share in the collection is about 1.8%.
# STAT3 act-1 = activators of IL-6 induced STAT3 signaling | U3A cells, IL-6 STAT3-luciferase reporter, luminescence; 100% = signal with IL-6 EC80 alone | activation (% of control), % at 5.6 µM | 190,000 tested, 0.91% active | AID 871;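 active means activation above the screen-wide mean of compound activation plus 3 SD, cut at about 130% in these data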;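 further: 0% = background luminescence of wells with medium and substrate only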
#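 Material: human STAT1-deficient U3A cells with stable STAT3-luciferase reporter / Probe or stimulus: IL-6 stimulus at 33 ng/mL final / Schedule: 1 h compound pre-exposure, 6 h IL-6 stimulation, 37 °C / Technique: luminescence / Read-out basis: percent of IL-6-only median luminescence / Control set: IL-6-only high control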
# PPC-1+TRAIL kill = PPC-1 cancer cell killing with TRAIL present; PPC-1 cells + TRAIL, ATPLite viability luminescence; cell killing (% activity), % at 4 µM or 5 µM; 220,000 tested, 0.41% active;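 active means cell killing above 50% in the first pass at 4 µM, then a duplicate retest at 5 µM averaging 50% or more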;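 further: plate controls were cells with TRAIL plus DMSO for no effect and medium-only wells lacking cells for full effect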
# C8 TRAIL sens = caspase-8 TRAIL sensitization; NB7+C8 cells + TRAIL, ATPlite viability luminescence; 360,000 tested, 1% active; inhibition (viability loss, TRAIL sensitization), % at 10 µM;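 active means compounds causing at least 50% loss of cell viability in the single-dose screen, relative to plate controls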
# STAT3 blocker = inhibitors of IL-6 induced STAT3 signaling. 190,000 tested, 0.89% active. AID 862. U3A cells, IL-6 STAT3-luciferase reporter, luminescence; host cell line lacks STAT1. inhibition, % at 5.5 µM;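 active means inhibition above the mean inhibition across all screened compounds plus 3 SD, cut at about 44% in these data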;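 further: 0% = DMSO only wells and 100% = 100 µM nifuroxazide control wells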
# STAT1 blocker = inhibitors of IFN-gamma induced STAT1 signaling; NIH 3T3 STAT1-luciferase reporter, luminescence; 200,000 tested, 0.35% active; AID 920; inhibition, % at 5.5 µM;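 active means inhibition above a set limit, the mean inhibition across all tested compounds plus 3 SD, cut at about 34% in these data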;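 further: 0% = IFN-gamma with DMSO and 100% = IFN-gamma with 300 µM nifuroxazide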
# STAT3 act-2 = confirmation of STAT3 signaling activators; U3A STAT3-luciferase reporter, IL-6 potentiation, luminescence; U3A cells lack STAT1; 100 means same as IL-6 alone; 1,200 tested, 64% active; potentiation (% of control), % at 5.7 µM; shares compounds with STAT3 act-1;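 active means percent activation of the STAT3 luciferase reporter above a set limit taken from the earlier primary screen, cut at about 130% in these data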;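 further: 0% = background signal of medium plus substrate and 100% = median of IL-6 with DMSO wells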
# NFkB act 2 = counter-screen for STAT3 activators: NF-kappaB activation | shares compounds with STAT3 act-1 | human cells, NF-kappaB reporter activation | activation (% of control), % at 5.7 µM | 1,200 tested, 11% active; in the data active means activation above about 120%;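 further: reporter induced by TNF-alpha stimulation; 100% = median of stimulated DMSO wells and 0% = no signal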
# STAT1 act = STAT1 activation in STAT3 activator counter-screen; shares compounds with STAT3 act-1; NIH 3T3 STAT1-luciferase reporter, IFN-gamma, luminescence; activation (% of control), % at 5.7 µM; 1,200 tested, 13% active;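 active means activation above the solvent-only control well mean plus 3 SD, set per screening run, cut at about 120% in these data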;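 further: 100% = IFN-gamma with DMSO median signal so 100% means no change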
# * marks the source's active call; other numbers are inactive results; nt = no result shown.
SMILES,STAT3 act-1,PPC-1+TRAIL kill,C8 TRAIL sens,STAT3 blocker,STAT1 blocker,STAT3 act-2,NFkB act 2,STAT1 act
CC(=O)Nc1sc(N/N=C\c2ccccc2)nc1-c1cccs1,139.7*,3.2,1.2,-47.6,-4.0,177.2*,107.2,113.6
O=C1CN(C(=O)c2ccc(Br)o2)C(c2ccccc2)c2cc(Br)ccc2N1 (stereo not given),142.4*,19.0,16.7,-46.9,1.4,138.7*,100.4,111.3
O=C1Cn2c(nc3ccccc32)N1c1cccc(C(F)(F)F)c1,136.2*,6.7,1.7,-37.4,2.5,114.7,106.2,111.1
Cc1ccc(CSc2nc3ccccc3cc2C=O)cc1,193.4*,17.5,-19.8,-104.1,-1.4,152.9*,109.0,101.9
CCOc1ccc2[nH]c3c(N4CCN(C(=O)c5ccco5)CC4)ncnc3c2c1,nt,-13.1,16.0,nt,nt,nt,nt,nt
Oc1ccccc1-c1nnc(SCCN2CCOCC2)n1Cc1ccccc1,167.8*,-5.2,18.4,-80.5,0.6,147.3*,106.4,104.9
CCn1c(/C=C/c2c(C)n(CC)c3ccccc23)nc2ccccc2c1=O,97.9,15.4,-2.7,2.7,7.6,nt,nt,nt
CC1CCOC2(O1)C(=O)N(CN1CCN(c3ccccc3F)CC1)c1ccccc12 (stereo not given),147.8*,11.9,-11.0,-53.7,5.2,119.5,99.2,82.5
CCC(C(=O)Nc1ccccc1OC)n1c(C(=O)OC)cc2ccsc21 (stereo not given),142.5*,-2.5,-14.1,-45.1,14.1,147.9*,104.2,87.1
Cc1nn(-c2ccccc2)c(C)c1/C=N/NC(=O)c1cc(O)cc(O)c1,nt,nt,7.6,nt,nt,nt,nt,nt
O=C(CCCSc1ccccc1)Nc1ccc(Cl)c(S(=O)(=O)N2CCOCC2)c1,nt,nt,25.1,nt,nt,nt,nt,nt
CCOC(=O)CN1C=C(c2ccc3ccccc3n2)C(C[N+](=O)[O-])c2ccccc21 (stereo not given),156.8*,-6.1,3.8,-58.6,0.3,135.9*,107.7,104.4
COc1ccc(S(=O)(=O)N2CCOCC2)cc1NC(=O)c1ccncc1,nt,nt,-2.5,nt,nt,nt,nt,nt
O=C(CN1CCC2(CC1)OCCO2)c1c[nH]c2ccccc12,147.6*,-1.2,nt,-54.2,-2.7,122.9,105.1,97.9
Cc1[nH]c2ccccc2c1C1(O)C(=O)N(Cc2ccc3c(c2)OCO3)c2ccccc21 (stereo not given),137.0*,12.7,1.8,-40.7,14.3,134.1*,105.1,105.4
Cc1ccc(Cl)cc1N1CCN(C(=O)Cc2c(C(=O)O)[nH]c3ccccc23)CC1,138.1*,23.2,1.1,-45.0,8.3,123.1,105.9,92.7
CN(/N=C/c1cc(Br)cc(Br)c1O)c1cccc(C(F)(F)F)n1,nt,nt,19.5,nt,nt,nt,nt,nt
CCCCCCCN1C2=NCCCN2c2ccccc21,99.9,28.5,1.1,5.7,29.7,nt,nt,nt
O=C(NN=C1CCCCCCC1)c1ccc2ccccc2n1,153.8*,27.8,2.2,-62.9,-12.1,139.8*,107.1,118.8
COc1cc(/C=C/c2nc3ccccc3c(=O)[nH]2)cc(OC)c1OC,nt,nt,9.8,nt,nt,nt,nt,nt
CCN1C(=O)[C@H]2[C@@H](c3ccc(C(F)(F)F)cc3)N[C@]3(CCCN(Cc4ccc(C(F)(F)F)cc4)C3=O)[C@H]2C1=O,nt,nt,9.4,nt,nt,nt,nt,nt
Cn1c(O)c(N=NC(=O)c2cc(-c3cccs3)nc3ccccc23)c2ccccc21,99.6,23.7,48.3,1.3,-0.1,nt,nt,nt
Cc1ccc(-n2c(C)nc3oc4ccccc4c(=O)c3c2=O)cc1,148.8*,10.2,8.7,-54.9,-18.8,159.1*,121.8*,135.1*
Nc1ccc(C(=O)OCc2nc3cc4ccccc4cc3[nH]2)cc1,99.6,2.5,20.0,4.2,-16.9,nt,nt,nt
Cc1cccc(Cn2c(N3CCN(C)CC3)nc3c2c(=O)n(C)c(=O)n3C)c1,nt,nt,-12.2,nt,nt,nt,nt,nt

# Bioassay records from PubChem BioAssay.
